Assay outcomes from PubChem BioAssay.
The full list was thinned out, with hits kept by preference.
Diaphorase act: activates diaphorase or chemically reduces, flagging diaphorase assay artifacts; Diaphorase/resazurin coupled assay, resorufin fluorescence, 16 min; stronger effect = higher value; 1 = vehicle wells, 0 = NADH-free wells; activation factor at 20 µM; 190,000 tested, 0.005% active;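 active means diaphorase activity raised at least twofold by the compound at 20 µM; inactive means activation factor below 2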
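Material: purified diaphorase enzyme from Clostridium kluyveri; Also added: 0.114 mM NADH and 0.1 mM resazurin, final amounts; Doses: single compound dose of 20 µM, 1% DMSO final; Times: 16 min enzyme reaction, ambient temperature; Detection: resorufin fluorescence, excitation 544 nm, emission 590 nm; Measure: increased resorufin signal from activators or reducing compounds.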
DTT redox prof: compounds producing H2O2 with reducing agent – biochemical, NIH compound library profiling, artefact control for MLSCN library redox annotation, primary screen. DTT-dependent redox cycling H2O2, phenol red/HRP absorbance; 100% = 100 µM peroxide control, 0% = buffer. activation, % at 10 µM. 200,000 tested, 0.03% active. AID 878;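 active means activation of at least 50% relative to the plate's high and low controls in the primary single-dose screen; inactive means activation below 50%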;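 further: compound incubated with DTT at 0.8 mM final as the reducing agent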
Diaphorase inh: diaphorase inhibition or chemical oxidation counter-screen; inhibition, % at 20 µM; diaphorase resazurin-to-resorufin fluorescence, NADH, 16 min; bacterial (C. kluyveri) enzyme, not human; 190,000 tested, 0.69% active;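 active means primary screen inhibition at 20 µM above a set limit, cut at about 50% in these data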;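 further: plate controls were DMSO with full reaction for no effect and wells lacking NADH for full effect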
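Test system: Clostridium kluyveri diaphorase enzyme / Quantity: diaphorase at 0.14 U/mL in enzyme working solution / Incubation: 16-min room-temperature incubation before reading / Benchmarks: NADH-free wells as positive control, DMSO-only neutral wells / Signal: resorufin fluorescence 544/590 nm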
PfGluPho inh: PfG6PD (Plasmodium falciparum) enzyme inhibition | 350,000 tested, 0.78% active | PfGluPho enzyme, NADPH resazurin-diaphorase fluorescence | inhibition, % at 20 µM;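 active means inhibition reaching at least a set limit at 20 µM in the primary screen, cut at about 59% in these data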;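 further: 0% = DMSO wells with substrate and 100% = DMSO wells lacking glucose-6-phosphate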
Lmaj promast: Leishmania major promastigote growth inhibition | inhibition, % at 10 µM | Leishmania major promastigotes, resazurin fluorescence viability | AID 1063 | 200,000 tested, 9% active;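 further: promastigotes grown with compound for 44 hours at 28 °C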
G6PDH counter: L. mesenteroides G6PDH inhibition counter-screen | Purified L. mesenteroides G6PDH, diaphorase/resazurin coupled fluorescence, 45 min | inhibition, % at 5 µM | 200,000 tested, 0.12% active | AID 1020
* = called active by the depositor; / = no result given. Unless noted, no stated cut-off is given here; in the data, active means inhibition above about 50%; inactive means the rest.

SMILES | Diaphorase act | DTT redox prof | Diaphorase inh | PfGluPho inh | Lmaj promast | G6PDH counter
Cc1c(Cl)cccc1NC(=S)N1CCCN(Cc2ccc(F)cc2)C1 | 1 | -1.1 | 0.1 | -5.5 | 89.2* | 5.7
O=C(NC1CCN(Cc2ccccc2)CC1)C1CCN(S(=O)(=O)c2ccccc2)CC1 | / | / | / | 10.8 | / | /
COc1cccc(C2C(C#N)=C(N)OC3=C2C(=O)CC(c2ccco2)C3)c1OCc1ccc(F)cc1 (stereo not given) | 0.7 | -0.1 | 26.7 | 17.7 | 75.5* | 5.8
Cc1ccc(C(=O)CN2/C(=C(\O)c3ccccc3)C(=O)c3ccccc3S2(=O)=O)c(C)c1 | 0.8 | -4.3 | 23.9 | -15.1 | 82.2* | 15.8
CCOC(=O)C1=C(c2ccccc2)Nc2nc(C)nn2C1c1cccc(OC)c1OC (stereo not given) | 0.9 | 4.0 | 13.8 | -4.0 | 9.0 | -14.8
O=C(COc1ccc([N+](=O)[O-])cc1)Nc1nnc(-c2cccnc2)s1 | / | / | / | -5.4 | / | /
COc1ccccc1N1CCN(C(=O)c2ccc(CS(=O)(=O)c3ccccc3OC)o2)CC1 | 0.9 | -2.4 | 12.2 | -9.2 | 0.6 | 15.9
CCOC(=O)c1ccc(NC(=O)CSc2nc3cccnc3n2C)cc1 | 0.8 | 2.1 | 22.9 | 5.0 | 1.6 | -4.0
CC1(C)CC(=O)C2=C(C1)C(c1cn(-c3ccccc3)nc1-c1ccccc1)C(C#N)=C(N)O2 (stereo not given) | 0.7 | 0.2 | 30.2 | -4.3 | 79.3* | -5.2
O=C(CN1CCN(Cc2ccccc2Cl)CC1)N=Nc1c(O)[nH]c2ccccc12 | 0.8 | 0.2 | 18.9 | 8.8 | 7.4 | -26.6
CN1CCN(c2ncnc3c2[nH]c2ccc(F)cc23)CC1 | 0.9 | -1.4 | 14.7 | 2.8 | 13.0 | -21.1
O=S(=O)(c1ccc(Cl)cc1)c1snnc1-c1ccccc1 | 0.9 | 0.3 | 7.8 | 44.2 | 100.5* | 1.2
CCSc1nnc(NC(=O)C2CC2c2ccccc2)s1 (stereo not given) | 1 | -0.8 | -0.8 | 0.7 | 81.8* | -2.1
Cc1ccc(NC(=O)CSc2nc(N)c3cc4c(nc3n2)CCCC4)cc1 | 0.9 | 0.9 | 9.4 | -6.1 | 93.1* | 0.6
Clc1ccc(-c2csc(N/N=C/c3cccnc3)n2)c(Cl)c1 | 1 | 0.0 | -3.6 | -8.3 | -2.3 | 7.7
CCCCn1c(N)c(C(=S)NC(=O)CC(C)(C)C)c(=O)n(C)c1=O | 0.4 | 0.3 | 61.7* | -17.9 | 1.5 | -5.7
Cc1cc2c(cc(C(=O)OC(C(=O)NCc3ccco3)C(C)C)n2C)o1 (stereo not given) | 0.8 | 2.1 | 16.0 | 5.3 | 99.3* | -1.0
CCNC(=S)NNC(=O)c1cc(-c2cccc(C)c2)nc2ccccc12 | 1.1 | -3.6 | -7.8 | -5.9 | 95.0* | -0.9
CC(=O)CC1(OC(C)=O)C(=O)N(C)c2ccccc21 (stereo not given) | 0.9 | 0.5 | 12.7 | -3.7 | 97.1* | 6.8
C[C@H](NC(N)=O)C(=O)N1CCN(S(=O)(=O)c2ccc3ccccc3c2)CC1 | / | / | / | 11.5 | / | /
O=[N+]([O-])C1=CC=C2C(=NC3(CCCCC3)N2O)C1=NC1CCCCC1 | 0.2 | -3.5 | 82.8* | 14.8 | -0.1 | 25.9
O=C(Nc1ccc(N2CCCC2)c(S(=O)(=O)Nc2cccc(C(F)(F)F)c2)c1)c1cccs1 | 0.8 | 0.2 | 19.2 | 25.9 | 91.5* | 3.6
Cc1ccn2c(C(=O)N/N=C\c3ccc4c(c3)OCO4)c(C)nc2c1 | 0.9 | -0.5 | 9.2 | -18.9 | 84.8* | 18.9
COc1ccc(C(=O)N/N=C/c2ccc(OC)c(COc3ccc(F)cc3)c2)cc1 | / | / | / | 1.6 | / | /
CCOC(=O)c1ccccc1NC(=O)COC(=O)CCC(=O)c1ccccc1 | / | / | / | 21.2 | / | /
SMILES | Diaphorase act | DTT redox prof | Diaphorase inh | PfGluPho inh | Lmaj promast | G6PDH counter
CCn1cc(C(=O)OCC(=O)c2cc(C)n(-c3ccccc3F)c2C)c(=O)c2ccc(C)nc21 | 0.6 | 0.0 | 35.8 | -18.1 | 52.9* | 7.3
Clc1ccc(Cn2c(CN3CCCC3)nc3ccccc32)cc1 | 1.1 | -0.7 | -6.8 | / | 99.6* | 34.5
Cc1ccc(C(=O)CSc2nnc(CNc3ccc(C)cc3C)n2Cc2ccco2)cc1 | 0.8 | 2.7 | 19.4 | 15.4 | 59.8* | -1.8
CC1(C)CC(=O)C2=C(C1)OC(N)=C(C#N)C21CCN(Cc2ccccc2)CC1 | 0.8 | -0.7 | 15.3 | 0.5 | -2.6 | 3.9
Clc1ccc(N/N=C/c2cccnc2)cc1 | 0.9 | 0.5 | 6.7 | 27.8 | 62.2* | -12.2
COc1ccc(N2CCN(CC(O)COc3ccc(C)cc3C)CC2)cc1 (stereo not given) | / | / | / | 11.6 | / | /
COc1ccc(C2(CNC(=O)c3cc([N+](=O)[O-])cc([N+](=O)[O-])c3)CCCC2)cc1OC | 0.9 | 0.0 | 8.5 | 4.2 | 99.6* | -0.9
CC(C)c1ncc(CO)n1Cc1c(Cl)cccc1Cl | / | / | / | -7.5 | / | /
COc1ccc(NC(=O)C(OC)c2ccccc2)cc1Cl (stereo not given) | 1 | 0.5 | -1.8 | -1.9 | -4.6 | 4.4
Cc1cccc(NC(=O)CSc2nnc(CNC(=O)c3ccc(S(=O)(=O)N(C)C)cc3)n2-c2ccc(F)cc2)c1 | 0.9 | 0.1 | 14.5 | -1.3 | -7.5 | 10.3
CCc1cccc(C)c1NC(=O)CN(C)Cc1cccc(F)c1 | 0.9 | 0.5 | 5.4 | -17.1 | 1.3 | -12.1
COc1cccc(N2CC(C(=O)Nc3nnc(SCC(=O)Nc4cc(C)on4)s3)CC2=O)c1 (stereo not given) | 1 | -1.2 | -1.7 | -7.9 | -4.7 | -2.7
O=[N+]([O-])c1cc([N+](=O)[O-])c(Oc2cccnc2Br)cc1NN1CCCCC1 | / | / | / | -6.7 | / | /
CC(=O)n1cc([C@@H]2C=C(C(=O)NCc3ccccc3)O[C@H](OCc3ccc(CO)cc3)C2)c2ccccc21 | / | / | / | 11.4 | / | /
S=C(Nc1ccccc1)N1CCCCCC1 | 1 | 1.2 | -0.2 | -2.1 | -6.5 | 9.3
CC(NC1CCCC1)c1ccccc1 (stereo not given) | 0.8 | -0.2 | 15.0 | -16.3 | -5.4 | 22.6
Cc1ccc(CNc2cnn(C34CC5CC(CC(C5)C3)C4)c(=O)c2Cl)cc1 | 0.9 | 0.1 | 12.1 | -6.6 | 10.7 | -7.8
OC(COc1ccc2ccccc2c1)CN1CCN(c2ccc(F)cc2)CC1 (stereo not given) | 0.8 | 1.1 | 23.8 | 1.0 | -1.7 | -37.4
N=c1c2c(n(Cc3ccc(F)cc3)c3c1CCC3)CCC2 | 1 | -1.1 | -0.3 | -0.5 | 99.7* | 13.4
COc1cc(/C=C/C(=O)OCC(=O)N(CC(C)C)c2c(N)n(Cc3ccccc3)c(=O)[nH]c2=O)ccc1O | / | / | / | 11.8 | / | /
CCOC(=O)C1(Cc2cccc(OC)c2)CCCN(C(=O)CCN2CCCO2)C1 (stereo not given) | / | / | / | -1.2 | / | /
Cc1ccccc1Nc1nc(N)nc(CN(C)Cc2ccccc2Cl)n1 | 0.9 | -0.4 | 6.7 | 16.9 | 50.7* | 12.8
Cc1cc(C)n2c(=O)c3ccc(Cl)cc3nc2c1C#N | 0.9 | -0.2 | 5.6 | -3.9 | -6.4 | -6.9
O=C(COc1ccccc1F)Nc1cc(S(=O)(=O)Nc2cccc(Cl)c2)ccc1O | / | / | / | -2.5 | / | /
CCOC(=O)C(C)(C)N(Cc1ccc(Cl)cc1)S(=O)(=O)c1ccc(Cl)c([N+](=O)[O-])c1 | 0.8 | 1.0 | 16.6 | / | 99.2* | -2.8
Oc1ccc(/C=N/Nc2cc(N3CCCC3)nc(N3CCCC3)n2)cc1O | 0.4 | 1.4 | 61.9* | 16.1 | 99.0* | 48.6
